23 compounds from ChEMBL document CHEMBL3877288, “Identification and biochemical characterization of DC07090 as a novel potent small molecule inhibitor against human enterovirus 71 3C protease by structure-based virtual screening” (Eur J Med Chem, 2016) can be followed below.

Calls of active or inactive are those of the source. No cut-off for these calls is given here.

The subject of data set [1] is Enterovirus A71. In words: Inhibition of recombinant N-terminal 6His-tagged EV71 3C protease expressed in Escherichia coli Rosetta using substrate Dabcyl-RTATVQGPSLDFE-Edans at 50 uM after 30 mins by fluorescence assay. An outline of the steps: (§1)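 Preincubated with compound in DMSO for 30 min at 30 °C. Ex 340/Em 500 nm; initial velocity over the first 600 s. Inhibition relative to DMSO control; mean of three experiments. IC50 from serial dilutions.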

A short description of data set [2]: Inhibition of recombinant N-terminal 6His-tagged EV71 3C protease expressed in Escherichia coli Rosetta using substrate Dabcyl-RTATVQGPSLDFE-Edans preincubated for 30 mins followed by substrate addition. Set-up: species or system Enterovirus A71. The essentials: as §1
For the next data set, the system named is Coxsackievirus. Nature of the data set: Antiviral activity against Coxsackievirus A16 assessed as reduction in viral replication after 72 hrs by CellTiter-glo luminescent cell viability assay. The class given is functional. The note with it: A16, 72 h. An outline of the steps: (§2)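 RD cells seeded at 1 × 10^4/mL in DMEM with 10% FBS and antibiotics, grown 24 h at 37 °C, 5% CO2. Virus (EV71 50 TCID50; CVA16 100 TCID50) mixed with serial compound dilutions, added to cells and held 72 h at 37 °C. Protection read by CellTiter-Glo luminescence. EC50 is the concentration cutting virus-induced cell death by 50% versus virus control. Triplicate, run at least twice.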
In general terms: ATP-based viability assays read luminescence as a measure of living cells.

Data set [3] has as its system Enterovirus A71. In words: Antiviral activity against EV71 infected in human RD cells assessed as protection against virus infection after 72 hrs by MTS assay. The class given is functional, cell-based. The settings on record: Enterovirus A. Background: Tetrazolium dyes change colour on reduction, which living cells bring about.
The test system of data set [4] is Enterovirus A71. Nature of the data set: Antiviral activity against EV71 infected in human RD cells assessed as reduction in viral plaque formation after 1 hr by crystal violet staining method. The class given is functional, cell-based. The note with it: Enterovirus A.
Data set [5] concerns Enterovirus A71. In words: Antiviral activity against EV71 assessed as reduction in viral replication after 72 hrs by CellTiter-glo luminescent cell viability assay. The data set is classed as functional. The settings on record: Enterovirus A. The essentials: as §2
Data set [6] can be described thus: Binding affinity to recombinant N-terminal 6His-tagged EV71 3C protease expressed in Escherichia coli Rosetta by surface plasmon resonance assay. Set-up: species or system Enterovirus A71. An outline of the steps:
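Compound concentrations in HBS-EP were injected at 30 µL/min for 60 s, with 120 s dissociation, on a Biacore 3000. Kd fitted with a 1:1 Langmuir model.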
For orientation: Surface plasmon resonance follows binding to a sensor surface in real time, without labels.

Data set [7] is described as follows: Binding affinity to EV71 3C protease A144S mutant after 1 hr by intrinsic fluorescence quenching assay. Also on record: species or system Enterovirus A71.
Data set [8] in a line: Cytotoxicity against human RD cells after 48 hrs by CellTiter-glo luminescent cell viability assay. The data set is classed as toxicity, cell-based. An outline of the steps: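 RD cells plated at 1 × 10^3 per well in DMEM with 10% FBS and antibiotics, cultured overnight at 37 °C, 5% CO2. Compound added at 0–200 µM (final) for 48 h at 37 °C. CellTiter-Glo luminescence read. Inhibition = 1 − RLU(treated)/RLU(cell control) × 100%. CC50 obtained by regression analysis.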

Data set [9] has as its system Enterovirus A71. In words: Ratio of IC50 for recombinant N-terminal 6His-tagged EV71 3C protease to IC50 for EV71 3C protease F25W mutant.
A short description of data set [10]: Competitive inhibition of recombinant N-terminal 6His-tagged EV71 3C protease expressed in Escherichia coli Rosetta using substrate Dabcyl-RTATVQGPSLDFE-Edans by Dixon plot. Also on record: species or system Enterovirus A71. An outline of the steps: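 Same fluorogenic 3Cpro activity assay (8 µM enzyme, 30 min preincubation at 30 °C, Ex 340/Em 500 nm, initial rates) run at inhibitor 0–20 µM and substrate 40–150 µM. Mechanism assigned from Lineweaver–Burk plots; Ki obtained from Dixon plots.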

Data set [11] can be described thus: Inhibition of EV71 3C protease F25W mutant using substrate Dabcyl-RTATVQGPSLDFE-Edans at 0.1 to 10 uM preincubated for 30 mins followed by substrate addition by fluorescence assay. Also on record: species or system Enterovirus A71.
A short description of data set [12]: Binding affinity to EV71 3C protease F25W mutant after 1 hr by intrinsic fluorescence quenching assay. Set-up: species or system Enterovirus A71.
Data set [13] concerns Enterovirus A71. In words: Inhibition of EV71 3C protease F25A mutant using substrate Dabcyl-RTATVQGPSLDFE-Edans at 0.1 to 10 uM preincubated for 30 mins followed by substrate addition by fluorescence assay.
The test system of data set [14] is Enterovirus A71. Nature of the data set: Ratio of IC50 for recombinant N-terminal 6His-tagged EV71 3C protease to IC50 for EV71 3C protease A144S mutant.
Data set [15] can be described thus: Binding affinity to EV71 3C protease F25A mutant after 1 hr by intrinsic fluorescence quenching assay. Also on record: species or system Enterovirus A71.
The nature of data set [16]: Inhibition of EV71 3C protease A144S mutant using substrate Dabcyl-RTATVQGPSLDFE-Edans preincubated for 30 mins followed by substrate addition by fluorescence assay. Set-up: species or system Enterovirus A71.
Data set [17] relates to Enterovirus A71. Nature of the data set: (§3) Binding affinity to recombinant N-terminal 6His-tagged EV71 3C protease expressed in Escherichia coli Rosetta after 1 hr by intrinsic fluorescence quenching assay. An outline of the steps:
(§4)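 Compound dilutions were mixed with 2 µM 3Cpro (wild type or mutants) for 1 h on ice, then held 5 min in the dark in a 1 cm quartz cell. Trp emission spectra recorded from 300 to 400 nm at 25 °C, with maximum at 340 nm. Kd derived from dose-dependent quenching.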

Data set [18] can be described thus: as §3. Set-up: species or system Enterovirus A71. An outline of the steps:
as §4

Data set [19] deals with Enterovirus A71. In words: Antiviral activity against EV71 infected in human RD cells assessed as protection against virus-induced cytopathic effect after 48 hrs by MTS assay. The class given is functional, cell-based. The note with it: Enterovirus A.
The test system of data set [20] is Enterovirus A71. In words: Antiviral activity against EV71 infected in African green monkey Vero cells after 48 hrs by plaque assay. The data set is classed as functional, cell-based. The note with it: Enterovirus A.
A short description of data set [21]: Cytotoxicity against African green monkey Vero cells after 48 hrs by MTT assay. The note with it: chlorocebus sabaeus. The data set is classed as toxicity, cell-based.

Usually inhibition stands for the change of the read-out against control, counted positive when it falls. By IC50 is commonly meant the concentration needed to halve the response being measured. By EC50 is commonly meant the concentration needed to bring the measured effect to its halfway point. Usually Kd stands for the equilibrium constant for the complex coming apart. For orientation: CC50 means the concentration that lowers cell viability or growth by half. As a reminder, the Ki is a dissociation constant, usually derived from enzyme kinetics or from competition with a known ligand.

Take `Cc1cccc(CNc2ccc(-c3nc4ncccc4o3)cc2)n1`: in the data set with Enterovirus A71 [1], the inhibition came to 68.1%. Moreover, the IC50 in data set [2] was found to be 40.1 µM.
For the compound `CCOC(=O)/C=C/[C@H](C[C@@H]1CCNC1=O)NC(=O)[C@@H](CC(=O)[C@@H](NC(=O)c1cc(C)on1)C(C)C)Cc1ccc(F)cc1` [RUPINTRIVIR], the concentration for a half-maximal effect (EC50) with Coxsackievirus is 0.00565 µM. Besides, the inhibition in the data set on Enterovirus A71 [1] worked out at 104%. Besides, in [2], the IC50 came to 2.62 µM.
As for `O=c1cc(-c2ccccc2)oc2cc(O)cc(O)c12` [CHRYSIN], the EC50 in the data set with Enterovirus A71 [3] is 15.9 µM.
On to `Cc1ccc2oc(Cc3ccc(NCc4ccccn4)cc3)nc2n1`, for which the inhibition in the data set with Enterovirus A71 [1] was 11.9%.
The same measure, in the same setting: for `Cc1cccc(CNc2ccc(-c3nc4nc(C)ccc4o3)cc2)n1` the value was less than 5%; for `Cc1ccc2oc(-c3ccc(NCc4ccccn4)c(Cl)c3)nc2n1`, 6.96%.
As for `C[C@@H]1O[C@@H](OC[C@H]2O[C@@H](Oc3c(-c4ccc(O)c(O)c4)oc4cc(O)cc(O)c4c3=O)[C@H](O)[C@@H](O)[C@@H]2O)[C@H](O)[C@H](O)[C@H]1O` [RUTIN], the EC50 with Enterovirus A71 [4] was 110 µM.
For the compound `c1ccc(CNc2ccc(Cc3nc4ncccc4o3)cc2)nc1`, the inhibition in the data set on Enterovirus A71 [1] was found to be 73.7%. For the same compound, in data set [2], the IC50 stood at 48 µM.
In the case of `Cc1cccc(CNc2ccc(Cc3nc4ncccc4o3)cc2)n1`, the inhibition in the data set with Enterovirus A71 [1] came to 60%. For the same compound, the IC50 in data set [2] was 31.6 µM.
In the case of `Cc1ccc2oc(-c3ccc(NCc4ccccn4)c(F)c3)nc2n1`, in the data set on Enterovirus A71 [1], the inhibition worked out at 6.72%.
As for `c1ccc(CNc2ccc(-c3nc4ncccc4o3)cc2)nc1`, the 50% effective concentration (EC50) came to 22.1 µM in the data set on Enterovirus A71 [5] and 27.8 µM in the data set on Coxsackievirus. In addition, the dissociation constant Kd in data set [6] was 16.5 µM; in [7] it was 6.37 µM; in [12], 12.1 µM; in data set [15] it was 25 µM; in [18], 13.4 µM. In addition, in data set [8], the cytotoxic concentration (CC50) at 48 h is greater than 200 µM. In addition, the Ratio IC50 with Enterovirus A71 [9] is 9.5; in the data set with Enterovirus A71 [14], 2.2. Besides, the Ki in [10] was found to be 23.3 µM. The results for the concentration for half-maximal inhibition (IC50) in data set [11], in data set [16] and in data set [2] were 2.28 µM, 9.73 µM and 21.7 µM, respectively. In addition, the inhibition entry with Enterovirus A71 [13] was “Active”. The inhibition in the data set on Enterovirus A71 [1] was found to be 80.2%. Further, the Activity result in the data set on Enterovirus A71 [17] was “Dose-dependent effect”.
With `Clc1cc(-c2nc3ncccc3o2)ccc1NCc1ccccn1`, the inhibition in the data set with Enterovirus A71 [1] stood at 6.65%.
For `O=c1c(O)c(-c2ccc(O)c(O)c2)oc2cc(O)ccc12` [FISETIN], the EC50 in the data set with Enterovirus A71 [4] was determined as 84.5 µM.
For the compound `Fc1cc(-c2nc3ncccc3o2)ccc1NCc1ccccn1`, the inhibition in the data set on Enterovirus A71 [1] was less than 5%.
On to `Cc1cccc(CNc2ccc(-c3nc4ncccc4o3)cc2Cl)n1`, for which the inhibition in the data set on Enterovirus A71 [1] was determined as 34.7%.
The same measure, in the same setting: the same measure for `Cc1ccc2oc(-c3ccc(NCc4ccccn4)cc3)nc2n1`: 19.2%.
Turning to `Cc1cccc(CNc2ccc(-c3nc4ncccc4o3)cc2F)n1`, the inhibition with Enterovirus A71 [1] came to 19.2%.
The same measure, in the same setting: the same measure for `Cc1cccc(CNc2ccc(-c3nc4nc(C)ccc4o3)cc2F)n1`: less than 5%.
On to `O=c1cc(-c2ccc(O)c(O)c2)oc2cc(O[C@@H]3O[C@H](CO)[C@@H](O)[C@H](O)[C@H]3O)cc(O)c12` [GALUTEOLIN], for which the concentration giving a half-maximal response (EC50) in the data set with Enterovirus A71 [19] was 430 µM.
Take `COc1cc(-c2cc(=O)c3c(O)cc(OP(=O)(OC(C)C)OC(C)C)cc3o2)cc(OC)c1O`: the EC50 in the data set with Enterovirus A71 [3] was found to be 9.06 µM.
Regarding `Cc1cccc(CNc2ccc(Cc3nc4nc(C)ccc4o3)cc2)n1`, in the data set with Enterovirus A71 [1], the inhibition came out at 7.42%.
For `C#C[C@@]1(O)[C@H](O)[C@@H](CO)O[C@H]1n1ccc2c(N)ncnc21`, the results for the EC50 with Enterovirus A71 [5] and with Enterovirus A71 [20] were 0.17 µM and 0.67 µM, respectively. Further, the CC50 at 48 h in [21] turned out to be 120 µM.
For `Cc1cccc(CNc2ccc(-c3nc4nc(C)ccc4o3)cc2Cl)n1`, the inhibition in the data set with Enterovirus A71 [1] was 18.6%.
